Measurements reported in publication PMC9072645 (RSC Advances, 2019).

Tests used:
Assay type in all cases: biochemical
[1] = molecular target: T1, human recombinant (hr) FAP (Homo sapiens, UniProt Q12884); experiment: Inhibition of hrFAP
T1 sequence (Q12884 1-760): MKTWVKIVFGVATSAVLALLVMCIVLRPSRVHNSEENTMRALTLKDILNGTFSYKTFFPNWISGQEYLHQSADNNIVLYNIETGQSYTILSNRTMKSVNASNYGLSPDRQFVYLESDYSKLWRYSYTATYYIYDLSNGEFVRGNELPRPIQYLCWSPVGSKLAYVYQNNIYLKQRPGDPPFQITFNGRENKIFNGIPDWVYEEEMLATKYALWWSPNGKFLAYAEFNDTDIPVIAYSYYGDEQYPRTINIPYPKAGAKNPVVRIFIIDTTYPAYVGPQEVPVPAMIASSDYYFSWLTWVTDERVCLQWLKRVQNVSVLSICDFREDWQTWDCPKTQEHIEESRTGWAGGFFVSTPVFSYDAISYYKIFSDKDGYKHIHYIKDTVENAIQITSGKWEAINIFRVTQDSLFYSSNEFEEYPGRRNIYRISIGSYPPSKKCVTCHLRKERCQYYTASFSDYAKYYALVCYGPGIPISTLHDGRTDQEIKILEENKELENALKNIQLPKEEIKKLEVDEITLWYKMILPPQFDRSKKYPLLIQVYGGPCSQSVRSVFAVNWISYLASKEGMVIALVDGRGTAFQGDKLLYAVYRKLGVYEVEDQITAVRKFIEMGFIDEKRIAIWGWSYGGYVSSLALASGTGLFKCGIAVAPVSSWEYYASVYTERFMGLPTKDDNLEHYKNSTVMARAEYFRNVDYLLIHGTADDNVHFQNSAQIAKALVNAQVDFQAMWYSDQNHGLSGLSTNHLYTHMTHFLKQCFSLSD
Outline: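 Recombinant human FAP, 0.01 μg per well, in 50 mM Tris, 1 M NaCl, 1 mg mL−1 BSA, pH 7.5. Preincubated 30 min at 37 °C with test compound at 5, 10, 20, 50 and 100 nM. Then 50 μM Z-Gly-Pro-AMC was added and the fluorescence increase followed for 60 min at 37 °C (λex/λem 360/460 nm). Triplicate wells, experiment repeated twice. IC50 determined graphically; Ki calculated.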

hrDPP IV = hrDPP IV (Homo sapiens, UniProt P27487); experiment: Inhibition of hrDPP IV
Outline: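 Recombinant human DPP IV, 0.01 μg per well, in 25 mM Tris, 1 mg mL−1 BSA, pH 8.0. Enzyme preincubated 30 min at 37 °C with test compound […]. Residual activity was read with 50 μM H-Gly-Pro-AMC as fluorescence increase over 60 min at 37 °C, 360/460 nm. Triplicate wells, repeated twice. IC50 determined graphically.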

hrPREP = molecular target: T2, hrPREP (Homo sapiens, UniProt P48147); experiment: Inhibition of hrPREP
T2 sequence (P48147 1-710): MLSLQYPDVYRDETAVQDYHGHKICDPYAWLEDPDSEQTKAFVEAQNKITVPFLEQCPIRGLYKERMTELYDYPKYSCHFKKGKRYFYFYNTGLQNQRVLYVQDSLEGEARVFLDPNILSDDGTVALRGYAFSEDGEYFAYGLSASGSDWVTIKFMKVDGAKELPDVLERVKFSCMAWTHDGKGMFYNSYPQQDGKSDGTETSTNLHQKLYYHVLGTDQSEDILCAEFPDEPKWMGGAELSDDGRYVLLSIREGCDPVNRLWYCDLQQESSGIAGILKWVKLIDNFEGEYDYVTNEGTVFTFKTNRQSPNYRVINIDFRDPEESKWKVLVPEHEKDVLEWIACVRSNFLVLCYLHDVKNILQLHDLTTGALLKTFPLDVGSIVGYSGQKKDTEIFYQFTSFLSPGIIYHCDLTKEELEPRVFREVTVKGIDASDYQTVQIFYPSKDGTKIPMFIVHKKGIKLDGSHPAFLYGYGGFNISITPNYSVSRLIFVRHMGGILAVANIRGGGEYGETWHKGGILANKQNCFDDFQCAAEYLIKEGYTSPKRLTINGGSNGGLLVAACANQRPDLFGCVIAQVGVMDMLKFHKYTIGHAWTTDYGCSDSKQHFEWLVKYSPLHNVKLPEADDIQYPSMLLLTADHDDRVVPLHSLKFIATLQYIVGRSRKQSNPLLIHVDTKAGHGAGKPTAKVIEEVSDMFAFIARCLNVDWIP

hrDPP IV, sequence (P27487 whole entry): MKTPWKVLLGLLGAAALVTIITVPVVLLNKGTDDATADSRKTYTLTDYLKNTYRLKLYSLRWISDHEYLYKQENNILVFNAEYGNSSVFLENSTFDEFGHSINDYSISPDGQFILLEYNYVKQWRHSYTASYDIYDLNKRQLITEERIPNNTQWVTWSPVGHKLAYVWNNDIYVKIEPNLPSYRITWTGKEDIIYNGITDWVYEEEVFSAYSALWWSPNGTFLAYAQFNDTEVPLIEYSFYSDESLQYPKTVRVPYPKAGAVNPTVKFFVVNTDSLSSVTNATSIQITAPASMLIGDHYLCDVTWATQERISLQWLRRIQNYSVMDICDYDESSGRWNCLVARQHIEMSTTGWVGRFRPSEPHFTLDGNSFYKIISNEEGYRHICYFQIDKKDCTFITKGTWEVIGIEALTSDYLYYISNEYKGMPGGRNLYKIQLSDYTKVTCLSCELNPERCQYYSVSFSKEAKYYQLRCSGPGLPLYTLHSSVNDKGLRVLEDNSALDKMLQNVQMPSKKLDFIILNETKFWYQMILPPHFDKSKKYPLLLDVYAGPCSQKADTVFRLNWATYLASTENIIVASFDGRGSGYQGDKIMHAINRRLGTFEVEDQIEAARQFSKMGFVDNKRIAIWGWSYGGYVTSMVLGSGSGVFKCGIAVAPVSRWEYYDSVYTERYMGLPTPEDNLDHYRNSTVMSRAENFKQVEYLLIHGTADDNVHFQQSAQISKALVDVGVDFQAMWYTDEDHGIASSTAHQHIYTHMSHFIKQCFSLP

IC50 [1]: 30 ± 5 nM
Ki [1]: 12 ± 1.8 nM
IC50 (hrDPP IV): > 100000 nM
selectivity index SI FAP/DPP IV (hrDPP IV; FAP with respect to DPP IV): higher than 3300
IC50 (hrPREP): > 100000 nM
selectivity index SI FAP/PREP (hrPREP; FAP with respect to PREP): higher than 3300
Structure (SMILES): N#C[C@@H]1CCCN1C(=O)CNC(=O)c1ccnc2ccc(Br)cc12 [compound 5, (S)-6-bromo-N-(2-(2-cyanopyrrolidin-1-yl)-2-oxoethyl)quinoline-4-carboxamide]
